# Laboratory results reported in ChEMBL document CHEMBL1140739, “Modulation of cellular apoptosis with apoptotic protease-activating factor 1 (Apaf-1) inhibitors” (2008).
# Active and inactive are the calls of the source. The rule behind the calls is not given here. Starred links: 1 amine or outer side, 2 acyl side, 3 side chain; linkers in the order of their positions; H or OH if unused. Non-standard residues stand in square brackets, D forms with d. Residues, ends and D or L forms follow the SMILES beside them. N(2,4-Cl2-phenethyl)Gly = O=C(O)CNCCc1ccc(Cl)cc1Cl; X1 = O=C(CN(CCC(c1ccccc1)c1ccccc1)[*:1])[*:2]
# Legend:
# SAOS-2 [1] = experiment: Inhibition of apoptosome activity in human Saos2 cells assessed as inhibition of caspase 3 at 5 uM after 24 hrs by fluorimetric DEVDase assay; format: functional; settings: SAOS-2, 24 h
# How it was run: (§1)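 Apoptosis was induced with doxorubicin in PBS (HeLa 2 µg/mL, 3 × 10⁵ cells/plate; U-2 OS 2.5 µg/mL, 3.5 × 10⁵ cells/plate) or with doxycycline 2 µg/mL (Saos-2, tet-ON Bax, 2 × 10⁵ cells/plate). Compound was added 30 min later at 5 µM, and cells were harvested at 24, 48 or 72 h. Lysis was by PIPES/KCl/EDTA/MgCl₂/DTT buffer with three freeze-thaw cycles. Protein was equalized by BCA, then 20 µM Ac-DEVD-afc was added in PBS with 10% glycerol, 0.1 mM EDTA and 2 mM DTT. Fluorescence was read at 37 °C (ex 400, em 508 nm) as ΔFU/min; mean ± SE, n > 3.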
# SAOS-2 [2] = experiment: Antiapoptotic activity against human Saos2 cells assessed as cell recovery at 5 uM after 24 hrs by flow cytometry; format: functional
# U-937 [3] = experiment: Cytotoxicity against human U937 cells after 24 hrs by MTT assay; format: functional, cell-based
# How it was run: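 U937 cells in RPMI 1640 with 10% FCS and 2 mM L-glutamine were seeded at 2.5 × 10³ or 4 × 10³ cells/well and settled for 24 h. Filter-sterilized compounds were added at final 1, 5 and 10 µM (polymer conjugate at 20, 50 and 100 µM drug equivalent) for 19 h. MTT was then added for a further 5 h, giving 24 h total exposure. Formazan was dissolved in DMSO and read at 570 nm; mean ± SE, n > 3.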
# HeLa [4] = experiment: Antiapoptotic activity against human HeLa cells assessed as inhibition of doxorubicin-induced cell death after 24 hrs by flow cytometry; format: functional, cell-based
# SAOS-2 [5] = experiment: Inhibition of apoptosome activity in human Saos2 cells assessed as inhibition of caspase 3 after 24 hrs by fluorimetric DEVDase assay; format: functional, cell-based
# U-937 [6] = experiment: Antiapoptotic activity against human U937 cells assessed as inhibition of doxorubicin-induced cell death after 24 hrs by flow cytometry; format: functional, cell-based
# U2OS [7] = experiment: Antiapoptotic activity against human U2OS cells assessed as inhibition of doxorubicin-induced cell death after 24 hrs by flow cytometry; format: functional, cell-based
# HeLa [8] = experiment: Inhibition of apoptosome activity in human HeLa cells assessed as inhibition of caspase 3 at 5 uM after 48 hrs by fluorimetric DEVDase assay; format: functional; how it was run: as §1
# A549 = experiment: Antiapoptotic activity against human A549 cells assessed as inhibition of doxorubicin-induced cell death after 24 hrs by flow cytometry; format: functional, cell-based
# SAOS-2 [9] = experiment: Antiapoptotic activity against human Saos2 cells assessed as inhibition of doxycyclin-induced cell death at 1 uM by flow cytometry; format: functional
# U2OS [10] = experiment: Inhibition of apoptosome activity in human U2OS cells assessed as inhibition of caspase 3 at 5 uM after 48 hrs by fluorimetric DEVDase assay; format: functional; how it was run: as §1
# U2OS [11] = experiment: Antiapoptotic activity against human U2OS cells assessed as inhibition of doxorubicin-induced cell death by flow cytometry; format: functional, cell-based
# SAOS-2 [12] = experiment: Antiapoptotic activity against human Saos2 cells assessed as inhibition of doxycyclin-induced cell death after 24 hrs by flow cytometry; format: functional, cell-based
structure (smiles),measurement,setting,value
COc1ccccc1CCN(CC(N)=O)C(=O)C1CC(=O)N(CCc2ccc(Cl)cc2Cl)CC(=O)N1CCC(c1ccccc1)c1ccccc1 (stereo unspecified),inhibition at 5 µM,SAOS-2 [1],1%
same,Activity,SAOS-2 [2],41%
CC[C@H](C)[C@H](NC(=O)[C@H](CCCCN)NC(=O)[C@@H](NC(=O)[C@H](CCC(N)=O)NC(=O)[C@@H](N)CCCNC(=N)N)[C@@H](C)CC)C(=O)N[C@@H](Cc1c[nH]c2ccccc12)C(=O)N[C@@H](Cc1ccccc1)C(=O)N[C@@H](CCC(N)=O)C(=O)N[C@@H](CC(N)=O)C(=O)N[C@@H](CCCNC(=N)N)C(=O)N[C@@H](CCCNC(=N)N)C(=O)N[C@@H](CCSC)C(=O)N[C@@H](CCCCN)C(=O)N[C@@H](Cc1c[nH]c2ccccc12)C(=O)N[C@@H](CCCCN)C(=O)N[C@@H](CCCCN)C(=O)NCC(=O)NCC(=O)N(CCc1ccc(Cl)cc1Cl)CC(=O)N(CCC(c1ccccc1)c1ccccc1)CC(=O)N(CCc1ccc(Cl)cc1Cl)CC(N)=O,Activity,U-937 [3],Toxic
NC(=O)CN(CCc1ccc(F)cc1)C(=O)C1CC(=O)N(CCc2ccc(Cl)cc2Cl)CC(=O)N1CCC(c1ccccc1)c1ccccc1 (stereo unspecified),inhibition at 5 µM,SAOS-2 [1],34%
same,Activity,SAOS-2 [2],57%
CCCCN(CC(N)=O)C(=O)C1CC(=O)N(CCc2ccc(Cl)cc2Cl)CC(=O)N1CCC(c1ccccc1)c1ccccc1 (stereo unspecified),inhibition at 5 µM,SAOS-2 [1],45%
same,Activity,SAOS-2 [2],2%
NC(=O)CN(CCc1ccc(Cl)cc1Cl)C(=O)C1CC(=O)N(CCc2ccc(Cl)cc2Cl)CC(=O)N1CCC(c1ccccc1)c1ccccc1 (stereo unspecified),Activity,U-937 [3],Not toxic
same,Activity,HeLa [4],Active
same,Activity,SAOS-2 [5],Active
same,Activity,U-937 [6],Active
same,Activity,U2OS [7],Active
same,inhibition at 5 µM,SAOS-2 [1],53%
same,inhibition at 5 µM,HeLa [8],60%
same,Activity,A549,Active
same,inhibition at 1 µM,SAOS-2 [9],60%
same,inhibition at 5 µM,U2OS [10],50%
same,Activity,U2OS [11],Active
same,Activity,SAOS-2 [12],Active
same,Activity,SAOS-2 [2],50%
CC(=O)NCCN(CC(N)=O)C(=O)C1CC(=O)N(CCc2ccc(Cl)cc2Cl)CC(=O)N1CCC(c1ccccc1)c1ccccc1 (stereo unspecified),inhibition at 5 µM,SAOS-2 [1],21%
same,Activity,SAOS-2 [2],12%
NC(=O)CN(CCc1ccccc1F)C(=O)C1CC(=O)N(CCc2ccc(Cl)cc2Cl)CC(=O)N1CCC(c1ccccc1)c1ccccc1 (stereo unspecified),inhibition at 5 µM,SAOS-2 [1],51%
same,Activity,SAOS-2 [2],16%
NC(=O)CN(CC1CCCO1)C(=O)C1CC(=O)N(CCc2ccc(Cl)cc2Cl)CC(=O)N1CCC(c1ccccc1)c1ccccc1 (stereo unspecified),Activity,SAOS-2 [2],9%
NC(=O)CN(C(=O)C1CC(=O)N(CCc2ccc(Cl)cc2Cl)CC(=O)N1CCC(c1ccccc1)c1ccccc1)C1CC1 (stereo unspecified),inhibition at 5 µM,SAOS-2 [1],16%
same,Activity,SAOS-2 [2],10%
"CC(C)C[C@H](NC(=O)[C@H](C)NC(=O)[C@H](CCCCN)NC(=O)[C@@H](NC(=O)[C@@H](N)CS)[C@@H](C)O)C(=O)NCC(=O)N[C@@H](CS)C(=O)NCC(=O)NCC(=O)N[C@@H](Cc1ccc(O)cc1)C(=O)NCC(=O)N[C@@H](CCCNC(=N)N)C(=O)N[C@@H](CCCCN)C(=O)N[C@@H](CCCCN)C(=O)N[C@@H](CCCNC(=N)N)C(=O)N[C@@H](CCCNC(=N)N)C(=O)N[C@@H](CCC(N)=O)C(=O)N[C@@H](CCCNC(=N)N)C(=O)N[C@@H](CCCNC(=N)N)C(=O)N[C@@H](CCCNC(=N)N)C(=O)N(CCc1ccc(Cl)cc1Cl)CC(=O)N(CCC(c1ccccc1)c1ccccc1)CC(=O)N(CCc1ccc(Cl)cc1Cl)CC(N)=O (H-CTKALGCGGYGRKKRRQRRR[N(2,4-Cl2-phenethyl)Gly][X1][N(2,4-Cl2-phenethyl)Gly]-NH2)",Activity,U-937 [3],Toxic
same,Activity,U2OS [11],inactive
NC(=O)CN(CCc1ccc(Cl)cc1)C(=O)C1CC(=O)N(CCc2ccc(Cl)cc2Cl)CC(=O)N1CCC(c1ccccc1)c1ccccc1 (stereo unspecified),inhibition at 5 µM,SAOS-2 [1],2%
same,Activity,SAOS-2 [2],23%
